Experimental data of several laboratories.
HTR2B: 5-hydroxytryptamine receptor 2B (HTR2B, Homo sapiens, UniProt P41595)
HTR2C: 5-hydroxytryptamine receptor 2C (HTR2C, Homo sapiens, UniProt P28335)

The inhibition of `COc1cc2c3c(c1OC)-c1c(cccc1OC)CC3N(C)CC2` (racemic) is reported as 86% (HTR2B; ligand displacement; radioligand; 10 µM).
With `CN1CCC[C@H]1c1cccnc1` the inhibition was 65.5% (Neuronal acetylcholine receptor; alpha3/beta4 (Rattus norvegicus, UniProt P04757+P12392); ligand displacement; radioligand; 50 µM).
`Nc1ncnc2c1ncn2[C@@H]1O[C@H](C[C@@H](N)CC[C@H](N)C(=O)O)[C@@H](O)[C@H]1O` gave an inhibition of 85.3% (mRNA cap guanine-N(7) methyltransferase (RNMT, Homo sapiens, UniProt O43148); enzyme activity; inhibitor; 50 µM).
The inhibition of `CCOC(=O)Cc1c2c3c(cc(OC)c(OC)c3c3cc(OC)c(OC)cc13)CCN2C` is reported as 43% (HTR2B; ligand displacement; radioligand; 10 µM).
`c1cncc([C@@H]2CCCN2)c1` has an inhibition of -12.7% (HTR2C; ligand displacement; 50 µM).
`CC(C)CC(=O)OC[C@H]1O[C@@](C#N)(c2ccc3c(N)ncnn23)[C@H](O)[C@@H]1O` has an inhibition of 10% (HTR2C; cell-free assay; 20 µM).
For `COc1cc(C(F)(F)F)c(OC)cc1C1CCCNC1` (stereo not drawn), the Emax was 85% (HTR2C; G protein activation; agonist; BRET).
With `COc1cc2c3c(c1OC)-c1c(OC)ccc(Br)c1CC3N(C)CC2` (stereo not drawn) the inhibition was 88% (HTR2B; ligand displacement; radioligand; 10 µM).
The remaining binding of `[2H]c1c([2H])c([C@]2([2H])CCCN2C(=O)C(C)(C)Oc2ccc3cn[nH]c3c2)c([2H])c([2H])c1C([2H])([2H])[2H]` is reported as 77% (BMP-2-inducible protein kinase (BMP2K, Homo sapiens, UniProt Q9NSY1); binding; competition with immobilised ligand; 1 µM).
